Measured values published in ChEMBL document CHEMBL2057104, “Identification of myricetin and scutellarein as novel chemical inhibitors of the SARS coronavirus helicase, nsP13” (Bioorg Med Chem Lett, 2012).
Active and inactive are the calls of the source. How the calls were made is not given here.

What was measured:
Hepacivirus hominis [1] = assay: Inhibition of HCV NS3 helicase ATP hydrolysis activity overexpressed in Escherichia coli BL21(DE3) assessed as inhibition of inorganic phosphate release by AM/MG-based colometric analysis in the presence of M13 ssDNA
[2] = system: Severe acute respiratory syndrome-related coronavirus; assay: Inhibition of SARS coronavirus nsP13 ATP hydrolysis activity expressed in Escherichia coli Rosetta assessed as inhibition of inorganic phosphate release at 10 uM by AM/MG-based colometric analysis in the presence of M13 ssDNA
[3] = system: Severe acute respiratory syndrome-related coronavirus; assay: Inhibition of SARS coronavirus nsP13 helicase activity expressed in Escherichia coli Rosetta assessed inhibition of DNA unwinding activity at 10 uM by FRET assay
Method in brief: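 FRET dsDNA-unwinding assay using fluorescein/TAMRA-labelled duplex. When nsP13 unwinds the duplex, fluorescein emission is unquenched. Compound was added to the unwinding reaction at 10 µM, and fluorescence was read at 535 nm.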

Hepacivirus hominis [4] = assay: Inhibition of HCV NS3 helicase overexpressed in Escherichia coli BL21(DE3) assessed as inhibition of DNA unwinding activity at 10 uM by FRET assay
MCF-10A = assay: Cytotoxicity in human MCF10A cells at 2 uM measured every 24 hrs for 3 days by hemocytometry; assay type: cell-based; conditions: 72 h
Method in brief: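 MCF10A breast epithelial cells grown at 37°C in 5% CO2 and seeded at 2.0 × 10^5 per well. They were exposed to compound at 2 µM and harvested every 24 h for 3 days. Viable cells were counted by hemacytometer. Results are mean ± standard deviation, n = 6, compared by Student t-test.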

[5] = Inhibition of SARS coronavirus nsP13 ATP hydrolysis activity expressed in Escherichia coli Rosetta assessed as inhibition of inorganic phosphate release by AM/MG-based colometric analysis in the presence of M13 ssDNA; set-up: species or system Severe acute respiratory syndrome-related coronavirus
Method in brief: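 ATP hydrolysis was measured colorimetrically as phosphate complex formation with ammonium molybdate/malachite green. Reactions ran with a range of compound concentrations. IC50 was derived from the concentration series.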

Structure (SMILES) | inhibition (Hepacivirus hominis [1]) | inhibition [2] | inhibition [3] | inhibition (Hepacivirus hominis [4]) | Activity (MCF-10A) | IC50 [5]
O=c1cc(-c2ccc(O)c(-c3c(O)cc(O)c4c(=O)cc(-c5ccc(O)cc5)oc34)c2)oc2cc(O)cc(O)c12 | inactive | 20% | inactive | inactive | – | –
O=c1c(O)c(-c2cc(O)c(O)c(O)c2)oc2cc(O)cc(O)c12 [MYRICETIN] | inactive | > 90% | inactive | inactive | Non-toxic | –
CC1(C)CC[C@]2(C)CC=C3[C@]4(C)CC[C@H]5C(C)(C)[C@@H](O)CC[C@]5(C)[C@H]4CC[C@@]3(C)[C@@H]2C1 | inactive | 20% | inactive | inactive | – | –
C[C@H]1O[C@@H](Oc2c(-c3cc(O)c(O)c(O)c3)oc3cc(O)cc(O)c3c2=O)[C@@H](O)[C@@H](O)[C@@H]1O | inactive | 20% | inactive | inactive | – | –
O=c1cc(-c2ccc(O)cc2)oc2cc(O)c(O)c(O)c12 [SCUTELLAREIN] | inactive | > 90% | inactive | inactive | Non-toxic | 860 nM
O=C(O)[C@H]1O[C@@H](Oc2cc3oc(-c4ccc(O)cc4)cc(=O)c3c(O)c2O)[C@H](O)[C@@H](O)[C@@H]1O | inactive | – | inactive | inactive | – | –
COc1c2c(cc3oc(CO[C@@H]4O[C@H](CO)[C@@H](O)[C@H](O)[C@H]4O)cc(=O)c13)O[C@H](C(C)(C)O)C2 | inactive | – | inactive | inactive | – | –
COc1c(O)cc2oc3cc(O)c(CC=C(C)C)c(O)c3c(=O)c2c1CC=C(C)C | inactive | – | inactive | inactive | – | –
CC[C@H](CC[C@@H](C)[C@H]1CC[C@H]2[C@@H]3CC=C4C[C@@H](O)CC[C@]4(C)[C@H]3CC[C@]12C)C(C)C | inactive | – | inactive | inactive | – | –
C=C(C)[C@@H]1CC[C@]2(C(=O)O)CC[C@]3(C)[C@H](CC[C@@H]4[C@@]5(C)CC[C@H](O)C(C)(C)[C@@H]5CC[C@]43C)[C@@H]12 | inactive | – | inactive | inactive | – | –
O=C(/C=C/c1ccc(O)cc1)c1ccc(O)cc1O | inactive | – | inactive | inactive | – | –
CC(C)=CCc1c(O)cc2oc3cc(O)c(O)c(CC=C(C)C)c3c(=O)c2c1O | inactive | – | inactive | inactive | – | –
Cc1cc(=O)c2c(O)c3c(cc2o1)OC(C)(C)[C@@H](O[C@H]1O[C@@H](CO)[C@H](O)[C@@H](O)[C@@H]1O)C3 | inactive | – | inactive | inactive | – | –
O=C(O[C@H]1[C@@H]2C=CO[C@@H](O[C@@H]3O[C@H](CO)[C@@H](O)[C@H](O)[C@H]3O)[C@@H]2[C@@]2(CO)O[C@@H]12)c1ccc(O)c(O)c1 | inactive | – | inactive | inactive | – | –
CCCCCCCCCCCCC/C=C1/C(=O)O[C@H](C)[C@@H]1O | inactive | – | inactive | inactive | – | –
O=C1C[C@@H](c2ccc(O)cc2)Oc2cc(O)cc(O)c21 | inactive | – | inactive | inactive | – | –
O=c1c(O[C@@H]2O[C@H](CO)[C@@H](O)[C@H](O)[C@H]2O)c(-c2ccc(O)c(O)c2)oc2cc(O)cc(O)c12 | inactive | – | inactive | inactive | – | –
C=CCc1cc(OC)c(O)c(OC)c1 | inactive | – | inactive | inactive | – | –
